The record followed here is ChEMBL document CHEMBL2331185, “Structures and cytotoxic evaluation of new and known acyclic Ene-Ynes from an American Samoa Petrosia sp. Sponge” (J Nat Prod, 2013).

The IC50 is the concentration that gives 50% inhibition.

The nature of assay [1]: Cytotoxicity against human H460 cells after 96 hrs by CellTiter-Glo luminescent assay. It counts as functional, cell-based. The conditions noted are these: NCI-H460, 96 h. The gist of the method: (§1)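 Tumour cells grown in 96-well plates without or with continuous test compound for 96 h. Growth measured by CellTiter-Glo luminescence. IC50 is the concentration inhibiting growth by 50% relative to untreated cells. Two separate replicate experiments.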

Assay [2] is described as follows: Cytotoxicity against human H522-T1 cells after 96 hrs by CellTiter-Glo luminescent assay. It counts as functional, cell-based. The conditions noted are these: H522-T1, 96 h. The gist of the method: as §1
Assay [3] has as its system A2058. Briefly: Cytotoxicity against human A2058 cells after 96 hrs by CellTiter-Glo luminescent assay. It counts as functional, cell-based. The note with it: A2058, 96 h. The gist of the method:
as §1

The test system of assay [4] is A2058. Briefly: Selectivity index, ratio of IC50 for human IMR90 cells to IC50 for human A2058 cells. In kind it is functional. The gist of the method:
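SI calculated from the relative IC50 response of quiescent IMR-90 fibroblasts versus A2058 melanoma cells. IMR-90 IC50 comes from the 96 h low-serum quiescent assay; A2058 IC50 comes from the 96 h continuous-exposure proliferating assay. Both read by CellTiter-Glo.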

The next assay relates to IMR-90. Briefly: Cytotoxicity against human IMR90 cells after 96 hrs by CellTiter-Glo luminescent assay. In kind it is cell-based. The note with it: IMR-90, 96 h. The method in brief: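 Fibroblasts grown 4 days to confluency in MEM with 10% FBS, L-glutamine and penicillin/streptomycin. After washing, cells were held 3 more days in MEM with 0.1% FBS to reach quiescence. Compound added, then incubation 96 h at 37°C. Viability measured as cellular ATP by CellTiter-Glo.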
For orientation: ATP-based viability assays read luminescence as a measure of living cells.

Take `C#CC(O)/C=C/CCCCCCCCCC(O)CCCCCCCCCCCC(O)C#CC#CCO` (stereo not drawn): the IC50 is 800 nM in assay [1], 1200 nM in assay [2] and 800 nM in the assay on A2058 [3].
For the molecule `C#CC(O)/C=C/CCCCCCCCC/C=C\CCCCCCCCCCCC(O)C#CC#CCO` (stereo not drawn), in the assay on A2058 [4], the “Ratio IC50” value is 1. Besides, the IC50 came out at 400 nM in assay [1], 400 nM in the assay on IMR-90, 800 nM in assay [2] and 400 nM in the assay on A2058 [3].
As to `CC[C@]1(O)C[C@@H]2CN(CCc3c([nH]c4ccccc34)[C@@](C(=O)OC)(c3cc4c(cc3OC)N(C)[C@H]3[C@@](O)(C(=O)OC)[C@H](OC(C)=O)[C@]5(CC)C=CCN6CC[C@]43[C@@H]65)C2)C1` [VINBLASTINE], the “Ratio IC50” value in the assay on A2058 [4] is more than 250. Also, the IC50 in assay [1] was 2 nM; in the assay with IMR-90, more than 1000 nM; in assay [2], 9 nM; in the assay on A2058 [3], 4 nM.
The like results for `C#CC(O)/C=C/CCCCCCCCCCCC#CCCCCCCCCCCCC(O)C#CC#CCO` (stereo not drawn) were, in that order, 1.2, 1200 nM, 1600 nM, 2700 nM and 1300 nM.
The like results for `C#C[C@H](O)/C=C/CCCCCCCCCC#CCCCCCCCCCCCC/C=C\C#CC(=O)O` were, in that order, 0.1, 7300 nM, 400 nM, 8400 nM and 6400 nM.
The like results for `C#CC(O)/C=C/CCCCCCCC#C/C=C\CCCCCCCCCCCCCC(O)C#CC#CCO` (stereo not drawn) were, in that order, 0.6, 700 nM, 500 nM, 1100 nM and 800 nM.
Take `C#CC(O)/C=C/CCCCCCCC#C/C=C\CCCCCCCCCCCC(O)C#CC#CCO` (stereo not drawn): the “Ratio IC50” value with A2058 [4] stood at 0.8. The IC50 came to 1000 nM in assay [1], 300 nM with IMR-90, 600 nM in assay [2] and 400 nM in the assay on A2058 [3].
The like results for `C#C[C@H](O)/C=C/CCCCCCCCCCC/C=C/C(O)CCCCCCCCC/C=C\C#CC(=O)O` (stereo partly drawn) were, in that order, 0, more than 10000 nM, 200 nM, more than 10000 nM and 8100 nM.
Taken in the same sequence, the figures for `C#C[C@H](O)/C=C/CCCCCCCC#C/C=C\CCCCCCCCCCCC/C=C\C#CC(=O)O` were 0.1, 3100 nM, 300 nM, 4600 nM and 3800 nM.
